Source: ChEMBL document CHEMBL4813974 (Eur J Med Chem, 2021)
pIC50, pKi: −log10 of the molar value. Active and inactive are the calls of the source. No cut-off for these calls is given here.

Assays:
Neutral ceramidase [1] = target: T1, Neutral ceramidase (Homo sapiens, UniProt Q9NR71); test: Inhibition of human ASAH2 transiently over expressed in human HT-29 cell lysate using RBM14C24 fluorogenic substrate measured at pH 7.4 by fluorescence spectrophotometry
Neutral ceramidase [2] = target: T1, Neutral ceramidase; test: Inhibition of human ASAH2 recombinant enzyme using RBM14C16 fluorogenic substrate measured at 20:1 substrate to compound molar ratio at pH 7.5 by fluorescence spectrophotometry
Neutral ceramidase [3] = target: T1, Neutral ceramidase; test: Inhibition of human ASAH2 recombinant enzyme using RBM14C16 fluorogenic substrate measured at 5 uM at pH 7.5 by fluorescence spectrophotometry
[4] = target: T2, Acid ceramidase (Homo sapiens) (UniProt Q13510); test: (§1) Inhibition of human ASAH1 stably over expressed in human intact A-375 cells using RBM14C12 fluorogenic substrate measured at pH 4.5 by fluorescence spectrophotometry; format: cell-based; settings: time 3.0 hrs
T2 sequence (whole entry): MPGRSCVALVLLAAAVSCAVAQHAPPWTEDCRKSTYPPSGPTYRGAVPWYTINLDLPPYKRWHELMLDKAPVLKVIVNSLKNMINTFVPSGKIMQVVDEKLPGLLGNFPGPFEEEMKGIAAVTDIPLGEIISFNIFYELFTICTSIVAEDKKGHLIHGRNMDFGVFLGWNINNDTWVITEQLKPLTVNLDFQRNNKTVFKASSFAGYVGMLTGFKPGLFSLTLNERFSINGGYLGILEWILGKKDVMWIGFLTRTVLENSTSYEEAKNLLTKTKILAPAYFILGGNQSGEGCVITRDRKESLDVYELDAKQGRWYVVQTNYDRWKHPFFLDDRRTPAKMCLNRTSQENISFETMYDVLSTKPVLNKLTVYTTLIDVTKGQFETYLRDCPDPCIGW
Outline: (§2)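 A375 cells with doxycycline-inducible AC, induced with 1 μg/mL doxycycline for 24 h. Intact cells (2x10^4/well) given RBM14C12 (10 μM) plus compounds in a range of concentrations in DMEM 10% FBS for 3 h at 37 °C. NaIO4 oxidation at pH 10.6, fluorescence at 355/460 nm, normalized to SRB protein. Three experiments in triplicate.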

[5] = target: T2, Acid ceramidase (Homo sapiens); test: Inhibition of human ASAH1 stably over expressed in human A-375 cell lysate using RBM14C12 fluorogenic substrate measured at 1:1 compound to substrate molar ratio at pH 4.5 by fluorescence spectrophotometry; format: subcellular
Neutral ceramidase [6] = target: T1, Neutral ceramidase; test: Non-competitive inhibition of recombinant ASAH2 stably over expressed in human A-375 cell lysate using RBM14C24 as substrate; format: subcellular
[7] = target: T3, Alkaline ceramidase 3 (Mus musculus) (UniProt Q9D099); test: Inhibition of ACER3 in ASAH2-null mouse intact embryonic fibroblast using RBM14C16 fluorogenic substrate measured at pH 9 for 3 hrs by fluorescence spectrophotometry; settings: MEF
T3 sequence (whole entry): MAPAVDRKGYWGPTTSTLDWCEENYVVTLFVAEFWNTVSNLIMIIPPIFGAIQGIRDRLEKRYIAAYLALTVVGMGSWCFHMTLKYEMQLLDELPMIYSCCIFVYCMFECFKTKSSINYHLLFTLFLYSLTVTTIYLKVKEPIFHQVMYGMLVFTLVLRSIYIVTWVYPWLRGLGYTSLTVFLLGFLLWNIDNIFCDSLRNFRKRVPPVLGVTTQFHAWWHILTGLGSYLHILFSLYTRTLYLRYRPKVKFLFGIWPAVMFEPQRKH
Outline: (§3)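 Intact MEF (ASAH2-null or wild type) seeded at 2x10^4 cells/well 24 h before the assay. Then given RBM14C16 (10 μM) plus a range of compound concentrations, added together, in DMEM 10% FBS for 3 h at 37 °C. Stopped with MeOH, oxidized with NaIO4 at pH 10.6, umbelliferone fluorescence read at 355/460 nm. Normalized to SRB protein; three experiments in triplicate.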

[8] = target: T2, Acid ceramidase (Homo sapiens); test: Inhibition of human ASAH1 stably over expressed in human A-375 cell lysate using RBM14C12 fluorogenic substrate measured at 40 uM at pH 4.5 by fluorescence spectrophotometry; format: subcellular
Outline: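 Lysate of doxycycline-induced AC-overexpressing A375 cells (25 μg) in 25 mM sodium acetate pH 4.5, with RBM14C12 (10 μM) and a range of compound concentrations, 3 h at 37 °C. NaIO4/glycine-NaOH pH 10.6 development, fluorescence at 355/460 nm. Mean ± SEM from three to four experiments in triplicate.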

Neutral ceramidase [9] = target: T1, Neutral ceramidase; test: Inhibition of human ASAH2 stably over expressed in human A-375 cell lysate using RBM14C24 fluorogenic substrate measured at 20 uM at pH 7.5 by fluorescence spectrophotometry; format: subcellular
[10] = target: Neutral ceramidase (Mus musculus) (UniProt Q9JHE3); test: Inhibition of ASAH2 in wild type mouse intact embryonic fibroblast using RBM14C16 fluorogenic substrate measured at pH 7.5 incubated for 3 hrs by fluorescence spectrophotometry; settings: MEF
Sequence of Neutral ceramidase (Mus musculus) (Q9JHE3 whole entry): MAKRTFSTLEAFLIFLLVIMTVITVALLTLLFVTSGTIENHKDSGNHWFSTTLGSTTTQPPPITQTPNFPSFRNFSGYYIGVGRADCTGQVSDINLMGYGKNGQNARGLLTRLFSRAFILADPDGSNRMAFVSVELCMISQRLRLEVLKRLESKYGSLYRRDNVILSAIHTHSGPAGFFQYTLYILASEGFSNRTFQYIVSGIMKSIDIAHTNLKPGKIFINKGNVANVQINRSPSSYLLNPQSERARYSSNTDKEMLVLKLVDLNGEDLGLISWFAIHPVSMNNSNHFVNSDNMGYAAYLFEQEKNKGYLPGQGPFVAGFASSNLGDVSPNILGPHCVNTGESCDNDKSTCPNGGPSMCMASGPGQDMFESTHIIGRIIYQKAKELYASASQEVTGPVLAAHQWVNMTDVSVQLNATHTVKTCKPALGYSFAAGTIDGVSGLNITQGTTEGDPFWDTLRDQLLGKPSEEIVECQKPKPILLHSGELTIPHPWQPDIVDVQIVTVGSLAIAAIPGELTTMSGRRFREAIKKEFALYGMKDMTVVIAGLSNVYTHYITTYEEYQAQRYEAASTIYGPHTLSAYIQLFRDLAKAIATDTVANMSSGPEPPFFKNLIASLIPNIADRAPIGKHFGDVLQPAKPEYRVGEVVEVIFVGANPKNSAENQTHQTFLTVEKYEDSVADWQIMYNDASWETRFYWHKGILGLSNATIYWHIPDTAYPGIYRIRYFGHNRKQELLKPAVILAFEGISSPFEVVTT
Outline: as §3

[11] = target: T3, Alkaline ceramidase 3 (Mus musculus); test: Inhibition of ACER3 in ASAH2-null intact mouse embryonic fibroblast cell assessed as increase in total […] incubated for 3 hrs by LC-MS analysis; settings: MEF
Outline: (§4)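 ASAH2-null MEF seeded at 0.2x10^6 cells/mL, grown 24 h, then given 50 μM compound or vehicle in DMEM 10% FBS for 3 h. Cells washed with PBS, lipids extracted and quantified by LC/MS. Mean ± SD from two experiments with triplicates; unpaired two-tailed t-test versus vehicle.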

[12] = target: T3, Alkaline ceramidase 3 (Mus musculus); test: Inhibition of ACER3 in ASAH2-null intact mouse embryonic fibroblast cell assessed as reduction in sphingomyelin level incubated for 3 hrs by LC-MS analysis; settings: MEF
Outline: as §4

Acid ceramidase = target: T4, Acid ceramidase (Homo sapiens, UniProt Q13510); test: as §1; format: cell-based
T4 sequence (Q13510 whole entry): T2 sequence (whole entry)
Outline: as §2

[13] = target: T3, Alkaline ceramidase 3 (Mus musculus); test: Inhibition of ACER3 in ASAH2-null intact mouse embryonic fibroblast cell assessed as reduction in glucosylceramide level incubated for 3 hrs by LC-MS analysis; settings: MEF
Outline: as §4

Alkaline ceramidase 3 = target: T5, Alkaline ceramidase 3 (Mus musculus, UniProt Q9D099); test: Non-competitive inhibition of ACER3 in ASAH2-null mouse embryonic fibroblast lysate using RBM14C16 as substrate; format: subcellular
T5 sequence (Q9D099 whole entry): T3 sequence (whole entry)
Outline: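 Kinetics used ASAH2-null MEF lysate (25 μg) in 50 mM HEPES, 1 mM CaCl2, pH 9. RBM14C16 at 5, 10, 20 and 40 μM, with varied inhibitor amounts. Ki taken from the slopes of double-reciprocal regression lines at each inhibitor concentration. Four experiments in triplicate.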

[14] = target: T3, Alkaline ceramidase 3 (Mus musculus); test: Inhibition of ACER3 in ASAH2-null intact mouse embryonic fibroblast cell assessed as reduction in sphingosine level incubated for 3 hrs by LC-MS analysis; settings: MEF
Outline: as §4

Neutral ceramidase [15] = target: T1, Neutral ceramidase; test: Inhibition of human ASAH2 transiently over expressed in human HT29 cell lysate using RBM14C24 fluorogenic substrate measured at >40 uM at pH 7.4 by fluorescence spectrophotometry; settings: HT-29, dose microM >40
[16] = target: T3, Alkaline ceramidase 3 (Mus musculus); test: Inhibition of ACER3 in ASAH2-null mouse embryonic fibroblast lysate using RBM14C16 fluorogenic substrate measured at pH 9 in presence of Ca2+ by fluorescence spectrophotometry; format: subcellular; settings: MEF, time 3.0 hrs
Outline: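 Lysate of ASAH2-null MEF (25 μg protein) in 50 mM HEPES, 1 mM CaCl2, pH 9, incubated 3 h at 37 °C with RBM14C16 and test compound. Stopped with MeOH, then NaIO4 in glycine-NaOH pH 10.6, 1 h at 37 °C in dark. Fluorescence read at ex 355/em 460 nm against enzyme-free blanks. Triplicates.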

T1 sequence (Q9NR71 whole entry): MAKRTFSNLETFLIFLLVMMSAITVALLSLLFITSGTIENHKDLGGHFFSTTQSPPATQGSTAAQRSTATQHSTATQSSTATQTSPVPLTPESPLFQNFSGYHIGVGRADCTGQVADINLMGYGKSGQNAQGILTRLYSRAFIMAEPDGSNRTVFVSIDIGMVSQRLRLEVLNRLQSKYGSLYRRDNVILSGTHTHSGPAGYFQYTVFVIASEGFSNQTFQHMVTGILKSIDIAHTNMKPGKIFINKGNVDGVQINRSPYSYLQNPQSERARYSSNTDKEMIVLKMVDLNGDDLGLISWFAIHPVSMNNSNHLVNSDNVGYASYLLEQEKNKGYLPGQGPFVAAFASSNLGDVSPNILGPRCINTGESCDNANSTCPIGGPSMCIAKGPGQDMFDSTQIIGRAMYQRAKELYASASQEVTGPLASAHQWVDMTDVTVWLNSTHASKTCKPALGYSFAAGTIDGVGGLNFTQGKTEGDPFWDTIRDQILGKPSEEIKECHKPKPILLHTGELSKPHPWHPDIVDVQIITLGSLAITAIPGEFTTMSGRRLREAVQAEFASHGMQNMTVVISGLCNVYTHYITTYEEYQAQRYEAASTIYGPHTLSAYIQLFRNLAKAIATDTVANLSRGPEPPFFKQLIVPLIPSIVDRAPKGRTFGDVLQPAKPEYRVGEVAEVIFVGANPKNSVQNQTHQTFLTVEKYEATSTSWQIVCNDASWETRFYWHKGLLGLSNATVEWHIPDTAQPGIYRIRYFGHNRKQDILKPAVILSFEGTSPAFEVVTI

CCCCCCCCCCCC/C=C/[C@@H](O)[C@@H](C)NC(=O)c1ccc(CCCCCCC)cc1
inhibition (Neutral ceramidase [1]): inactive | inhibition (Neutral ceramidase [2]): Active | inhibition (Neutral ceramidase [3]): Active | inhibition [4]: inactive | inhibition [5]: inactive | pKi (Neutral ceramidase [6]): 6.10 | inhibition [7]: inactive | inhibition [8]: Active | inhibition (Neutral ceramidase [9]): Active | inhibition [10]: inactive

CCCCCCCCCCCC/C=C/[C@@H](O)[C@@H](C)NC(=O)c1ccc(OCCCOCOC)cc1
inhibition (Neutral ceramidase [1]): Dose-Dependent Effect | fold change (FC) [11]: 1.5 | inhibition [12]: inactive | pIC50 (Acid ceramidase): < 3.70 | inhibition [13]: inactive | inhibition [5]: inactive | pKi (Neutral ceramidase [6]): 5.27 | inhibition [7]: Active | pKi (Alkaline ceramidase 3): 4.59 | inhibition [8]: Active | inhibition [14]: inactive | inhibition (Neutral ceramidase [15]): 50% | inhibition [16]: Dose-Dependent Effect | inhibition (Neutral ceramidase [9]): inactive | inhibition [10]: Active

CCCCCCCCCCCC/C=C/[C@@H](O)[C@@H](C)NC(=O)c1ccc(OCCCCOCOC)cc1
fold change (FC) [11]: 1.5 | inhibition [12]: inactive | pIC50 (Acid ceramidase): < 3.70 | inhibition [13]: inactive | inhibition [5]: inactive | inhibition [7]: Active | pKi (Alkaline ceramidase 3): 4.46 | inhibition [14]: inactive | inhibition [16]: Dose-Dependent Effect | inhibition [10]: Active

CCCCCCCCCCCC/C=C/[C@@H](O)[C@@H](C)NC(=O)CCCCCCC
inhibition [7]: inactive | inhibition [10]: inactive
